From ChEMBL document CHEMBL3808356, “Dihydrochelerythrine and its derivatives: Synthesis and their application as potential G-quadruplex DNA stabilizing agents” (Bioorg Med Chem, 2016)
Activity calls are given as the source filed them. The calls are words filed in the database; no cut-off is given here.

Assays:
MDA-MB-231 [1] = experiment: Antiproliferative activity against human MDA-MB-231 cells assessed as reduction in cell viability at 15 uM after 72 hrs by MTT assay relative to control; type: functional
In short: (§1)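 Human cancer lines from ATCC, cultured per supplier instructions; ~5000 cells/well seeded 24 h before treatment at 37 °C, CO2. Exposed to vehicle (0.5% DMSO) or serially diluted compound (0.1 to 15 or 20 µM) for 72 h at 37 °C. MTT 100 µg added, 4 h at 37 °C; formazan dissolved in DMSO, absorbance 570 nm. Percent inhibition vs vehicle wells; triplicate, mean ± SEM.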

[2] = Antiproliferative activity against human HCT116 cells assessed as reduction in cell viability at 15 uM after 72 hrs by MTT assay relative to control; type: functional, HCT-116; in short: as §1
HeLa = experiment: Antiproliferative activity against human HeLa cells at 0.1 to 20 uM after 72 hrs by MTT assay; type: functional, cell-based; in short: as §1
[3] = Binding affinity to c-myc G-quadruplex DNA (unknown origin) assessed as stabilization of preformed parallel topology at 1 to 6 molar equivalents by circular dichroism spectroscopic analysis in absence of metal ion
In short: (§2)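 CD titration of promoter quadruplex DNA (12.5 µM strand) in 50 mM Tris-HCl pH 7.2, no added monovalent cations. Ligand from 5 mM DMSO stock added stepwise by molar equivalents. Spectra 220–320 nm, 1 mm path, 25 °C, 100 nm/min, 2 s response, average of 3 scans. Ellipticity change at ~260 nm (positive) and ~240 nm (negative) followed.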

A-431 [4] = experiment: Antiproliferative activity against human A431 cells assessed as reduction in cell viability at 15 uM after 72 hrs by MTT assay relative to control; type: functional, cell-based; in short: as §1
PC-3 = experiment: Antiproliferative activity against human PC3 cells at 0.1 to 20 uM after 72 hrs by MTT assay; type: functional, cell-based; in short: as §1
[5] = Binding affinity to telomeric DNA (unknown origin) assessed as change in melting temperature at 50 uM by circular dichroism spectroscopic analysis in presence of K+ ion
In short: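 CD melting: telomeric DNA 10 µM in 10 mM lithium cacodylate pH 7.2 with 10 mM KCl, 90 mM LiCl, plus ligand. Ellipticity followed against temperature; ΔTm taken as Tm with ligand minus Tm of DNA alone.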

A549 = experiment: Antiproliferative activity against human A549 cells at 0.1 to 20 uM after 72 hrs by MTT assay; type: functional, cell-based; in short: as §1
[6] = Binding affinity to c-Kit1 G-quadruplex DNA (unknown origin) assessed as stabilization of preformed parallel topology up to 5 molar equivalents by circular dichroism spectroscopic analysis in absence of metal ion; in short: as §2
[7] = Binding affinity to c-myc G-quadruplex DNA (unknown origin) assessed as change in melting temperature at 50 uM by circular dichroism spectroscopic analysis
In short: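 CD melting: c-MYC DNA 10 µM strand in 10 mM lithium cacodylate pH 7.2, 1 mM KCl, 99 mM LiCl. Annealed 95 °C 5 min, cooled slowly to room temperature, then 5 equiv ligand (50 µM) added and incubated overnight. Ellipticity at 263 nm, 20–95 °C at 1 °C/min. Sigmoidal Boltzmann fit; ΔTm = Tm(DNA+ligand) − Tm(DNA).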

[8] = Binding affinity to c-myc G-quadruplex DNA (unknown origin) assessed as stabilization of preformed parallel topology up to 5 molar equivalents by circular dichroism spectroscopic analysis in absence of metal ion
In short: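 Ligand added from a 5 mM DMSO stock up to 5 equiv. Scanned 220–320 nm, 1.0 mm cuvette, 100 nm/min, 25 °C. Each spectrum is the average of 3 scans.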

[9] = Binding affinity to c-myc DNA mutant (unknown origin) up to 80 uM incubated for 30 mins by Taq DNA polymerase stop assay
In short: (§3)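 Taq polymerase stop assay. 32P-labelled primer plus 50 nM cold primer annealed to 100 nM template carrying c-MYC quadruplex or mutated c-MYC sequence. Ligand 0–80 µM, 30 min at room temperature, then 0.5 U Taq, 55 °C for 30 min. Products run on 15% denaturing PAGE and phosphorimaged. Normalised % stop product plotted against ligand concentration; IC50 is 50% stop. Two independent experiments.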

[10] = Binding affinity to c-Kit1 G-quadruplex DNA (unknown origin) assessed as change in melting temperature at 50 uM by circular dichroism spectroscopic analysis
In short: (§4)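 CD melting of 10 µM DNA strand in 10 mM lithium cacodylate pH 7.2 with 90 mM LiCl and 10 mM KCl (c-KIT1 and duplex). c-KIT1 annealed at 95 °C for 5 min, slowly cooled, then given 5 equiv ligand (50 µM) overnight. Ellipticity read at 263 nm, 1 °C/min from 15–95 °C for c-KIT1. Sigmoidal Boltzmann fit. ΔTm = Tm(DNA+ligand) − Tm(DNA).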

MDA-MB-231 [11] = experiment: Antiproliferative activity against human MDA-MB-231 cells assessed as reduction in cell viability at 20 uM after 72 hrs by MTT assay relative to control; type: functional; details: MDA-MB-231, 72 h; in short: as §1
A-431 [12] = experiment: Antiproliferative activity against human A431 cells assessed as reduction in cell viability at 20 uM after 72 hrs by MTT assay relative to control; type: functional; details: A-431, 72 h; in short: as §1
[13] = (§5) Antiproliferative activity against human HCT116 cells assessed as reduction in cell viability at 20 uM after 72 hrs by MTT assay relative to control; type: functional; details: HCT-116, 72 h; in short: as §1
[14] = Binding affinity to duplex DNA (unknown origin) assessed as change in melting temperature at 50 uM by circular dichroism spectroscopic analysis; in short: as §4
[15] = Binding affinity to c-myc G-quadruplex DNA (unknown origin) by UV-visible absorption spectroscopic analysis
In short: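 UV–vis titration, 225–600 nm, 10 mm cuvette. Ligand at 30 µM in 100 mM KCl, 10 mM lithium cacodylate pH 7.2 was titrated to saturation with c-MYC DNA pre-annealed in the same buffer (95 °C 5 min, slow cooling). Binding constant from a half-reciprocal fit; mean of 3 independent experiments.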

[16] = Binding affinity to c-myc G-quadruplex DNA (unknown origin) incubated for 30 mins by Taq DNA polymerase stop assay; in short: as §3
HCT-116 = experiment: as §5; type: functional; in short: as §1

Compound	Activity (HeLa)	inhibition (A-431 [4])	Activity (PC-3)	Activity (A549)	Activity [6]	ΔTm [7]	inhibition at 20 µM (MDA-MB-231 [11])	inhibition at 20 µM (A-431 [12])	also measured
COc1ccc2c(c1OC)C(CC(C)=O)N(C)c1c-2ccc2cc3c(cc12)OCO3 (racemic) [listing 1 of 2 here]	–	–	–	–	–	–	–	–	inhibition at 15 µM (MDA-MB-231 [1]; Homo sapiens, MDA-MB-231, 72 h): 16.1%; inhibition at 15 µM ([2]; Homo sapiens, HCT-116, 72 h): 28.7%
COc1ccc2c(c1OC)C(CC(C)=O)N(C)c1c-2ccc2cc3c(cc12)OCO3 (racemic) [listing 2 of 2 here]	inactive	inactive	inactive	inactive	inactive	2.6 °C	–	–	Activity [3]: Active; ΔTm [5]: 1 °C
COc1ccc2c(c1OC)C(CC(C)=O)N(C)c1c-2ccc2cc3c(cc12)OCO3 (single isomer, unassigned; (+)) [listing 1 of 2 here]	–	–	–	–	–	–	–	–	inhibition (INH) (MDA-MB-231 [1]): 24.3%; inhibition (INH) [2]: 47.84%
COc1ccc2c(c1OC)C(CC(C)=O)N(C)c1c-2ccc2cc3c(cc12)OCO3 (single isomer, unassigned; (+)) [listing 2 of 2 here]	inactive	inactive	inactive	inactive	–	–	–	–	–
COc1ccc2c(c1OC)C(CC(C)=O)N(C)c1c-2ccc2cc3c(cc12)OCO3 (stereo in doubt) [listing 1 of 2 here]	–	–	–	–	–	–	–	–	inhibition (INH) (MDA-MB-231 [1]): 20.81%; inhibition (INH) [2]: 36.88%
COc1ccc2c(c1OC)C(CC(C)=O)N(C)c1c-2ccc2cc3c(cc12)OCO3 (stereo in doubt) [listing 2 of 2 here]	inactive	inactive	inactive	inactive	–	–	–	–	–
COc1ccc2c(c[n+](C)c3c4cc5c(cc4ccc23)OCO5)c1OC [CHELERYTHRINE]	–	–	–	–	Active	19.6 °C	100%	100%	Activity [8]: Active; Activity [9]: inactive; ΔTm [10]: 24.3 °C; inhibition at 20 µM [13]: 100%; ΔTm [14]: 0.1 °C; K [15]: 7.35 ×10⁵ /M; Activity [16]: Dose-dependent effect; IC50 [16]: 6.6 µM
COc1ccc2c(c1OC)CN(C)c1c-2ccc2cc3c(cc12)OCO3 [DIHYDROCHELERYTHRINE]	inactive	–	inactive	inactive	Active	24 °C	8.65%	30.4%	Activity [8]: Active; Activity [9]: inactive; ΔTm [10]: 17.6 °C; inhibition (HCT-116): inactive; ΔTm [14]: -1 °C; K [15]: 5.5 ×10⁵ /M; Activity [16]: Dose-dependent effect; IC50 [16]: 5.8 µM
COc1cccc2c1C(=O)c1c(O)c3c(c(O)c1C2=O)C[C@@](O)(C(=O)CO)C[C@@H]3O[C@H]1C[C@H](N)[C@H](O)[C@H](C)O1 [DOXORUBICIN]	–	–	–	–	–	–	92.7%	98.1%	inhibition at 20 µM [13]: 98%
